Data on eleven compounds can be found in ChEMBL document CHEMBL3421565, “β-D-2'-C-Methyl-2,6-diaminopurine Ribonucleoside Phosphoramidates are Potent and Selective Inhibitors of Hepatitis C Virus (HCV) and Are Bioconverted Intracellularly to Bioactive 2,6-Diaminopurine and Guanosine 5'-Triphosphate Forms” (J Med Chem, 2015).

Data set [1] relates to Hepatitis C virus. Briefly: Antiviral activity against HCV infected in human HuH7 cells assessed as reduction in replicon RNA levels incubated for 5 days by RT-PCR assay. The data set is classed as functional, organism-based, Hepacivirus hominis. Conditions: Huh-7, 120 h. The method in brief: (§1)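 Huh-7 clone B cells carrying HCV replicon RNA, seeded at 3000 cells/well; compounds added in dose response in triplicate right after seeding. Incubated 5 days at 37 °C, 5% CO₂. Total RNA extracted; replicon RNA and rRNA internal control co-amplified by one-step multiplex real-time RT-PCR. Antiviral effect taken as ΔCt versus no-drug control; cytotoxicity read from rRNA reduction.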

Data set [2] is described as follows: Cytotoxicity against human HuH7 cells assessed as reduction in rRNA levels incubated for 5 days by RT-PCR assay. The data set is classed as cell-based, Huh-7. Conditions: huh-7, 120 h. The gist of the method: as §1
Data set [3] concerns CCRF-CEM. The experiment in a line: Cytotoxicity against human CEM cells assessed as reduction in cell viability incubated for 5 days by Cell-titer 96 aqueous one solution cell proliferation assay. The data set is classed as cell-based. Conditions: ccrf-cem, 120 h.
For data set [4], the system named is Vero. The experiment in a line: Cytotoxicity against African green monkey Vero cells assessed as reduction in cell viability incubated for 5 days by Cell-titer 96 aqueous one solution cell proliferation assay. It counts as cell-based. As to conditions: chlorocebus sabaeus, vero, 120 h.
Data set [5] has as its system PBMC. The experiment in a line: Cytotoxicity against human PBMC assessed as reduction in cell viability incubated for 5 days by Cell-titer 96 aqueous one solution cell proliferation assay. Conditions: pbmc, 120 h. It counts as cell-based.

Bounds are passed on as bounds.

Usually EC50 stands for the concentration giving half of the maximal effect. For orientation: EC90 means the concentration needed for an effect of 90%. A word on the CC50: it is the concentration that lowers cell viability or growth by half.

In the case of `CCOC(=O)CCc1ccccc1OP(=O)(N[C@@H](C)C(=O)OCC)OC[C@H]1O[C@@H](n2cnc3c(N)nc(N)nc32)[C@](C)(O)[C@H]1O` (mixture of isomers), the EC50 in data set [1] turned out to be 2.3 µM. The 90% effect concentration (EC90) in data set [1] amounted to 7.3 µM. For the same compound, the values for the 50% cytotoxic concentration (CC50) in data set [2] and in data set [3] were over 10 µM and over 100 µM, respectively.
In the case of `CCOC(=O)CCc1ccccc1OP(=O)(N[C@@H](C)C(=O)OC(C)C)OC[C@H]1O[C@@H](n2cnc3c(N)nc(N)nc32)[C@](C)(O)[C@H]1O` (stereo partly specified), in data set [1], the EC50 turned out to be 2.2 µM and the EC90 was 9 µM.
Consider `CCOC(=O)[C@H](C)NP(=O)(OC[C@H]1O[C@@H](n2cnc3c(N)nc(N)nc32)[C@](C)(O)[C@H]1O)Oc1ccccc1CCC(=O)OC(C)C` (stereo partly specified), for which, in data set [1], the concentration for a half-maximal effect (EC50) was found to be 1.7 µM and the EC90 turned out to be 8 µM. For the same compound, the CC50 in data set [4] is over 100 µM.
Turning to `CC(C)OC(=O)CCc1ccccc1O[P@](=O)(N[C@@H](C)C(=O)OC(C)C)OC[C@H]1O[C@@H](n2cnc3c(N)nc(N)nc32)[C@](C)(O)[C@H]1O`, the EC50 in data set [1] came to 0.9 µM. Also, in data set [1], the EC90 amounted to 2.8 µM. In addition, the 50% cytotoxic concentration (CC50) is over 100 µM in data set [5] and 40 µM in data set [3].
For `CCOC(=O)CCc1ccccc1O[P@@](=O)(N[C@@H](C)C(=O)OC(C)C)OC[C@H]1O[C@@H](n2cnc3c(N)nc(N)nc32)[C@](C)(O)[C@H]1O`, in data set [1], the half-maximal effective concentration (EC50) worked out at 2.4 µM and the 90% effect concentration (EC90) stood at 8.2 µM. For the same compound, the CC50 in data set [4] was over 100 µM.
Take `CCOC(=O)[C@H](C)N[P@](=O)(OC[C@H]1O[C@@H](n2cnc3c(N)nc(N)nc32)[C@](C)(O)[C@H]1O)Oc1ccccc1CCC(=O)OC(C)C`: in data set [1], the EC50 was determined as 9.1 µM and the 90% effect concentration (EC90) was determined as 26 µM. For the same compound, the CC50 in data set [2] was over 10 µM.
In the case of `CCOC(=O)[C@H](C)N[P@@](=O)(OC[C@H]1O[C@@H](n2cnc3c(N)nc(N)nc32)[C@](C)(O)[C@H]1O)Oc1ccccc1CCC(=O)OC(C)C`, in data set [1], the half-maximal effective concentration (EC50) was found to be 1.4 µM and the concentration for an effect of 90% (EC90) was 6.9 µM. Further, in data set [5], the CC50 is over 100 µM. Moreover, the 50% cytotoxic concentration (CC50) in data set [3] was over 100 µM.
For the compound `CCOC(=O)CCc1ccccc1OP(=O)(N[C@@H](C)C(=O)OCC)OC[C@H]1O[C@@H](n2cnc3c(N)nc(N)nc32)[C@]2(C)OC(=O)O[C@@H]12` (stereo partly specified), the EC50 in data set [1] stood at 2.8 µM. In addition, the concentration for an effect of 90% (EC90) in data set [1] came to 8.5 µM. Also, the 50% cytotoxic concentration (CC50) in data set [2] is over 10 µM; in data set [5], over 100 µM; in data set [4], over 100 µM; in data set [3], over 100 µM.
Take `CCOC(=O)CCc1ccccc1O[P@](=O)(N[C@@H](C)C(=O)OC(C)C)OC[C@H]1O[C@@H](n2cnc3c(N)nc(N)nc32)[C@](C)(O)[C@H]1O`: in data set [1], the concentration giving a half-maximal response (EC50) turned out to be 4.7 µM. Further, the EC90 in data set [1] was determined as 9.7 µM. Also, the figures for the cytotoxic concentration (CC50) in data set [2], in data set [5] and in data set [3] were over 10 µM, over 100 µM and over 100 µM, respectively.
For the compound `CCOC(=O)CCc1ccccc1O[P@](=O)(N[C@@H](C)C(=O)OCC)OC[C@H]1O[C@@H](n2cnc3c(N)nc(N)nc32)[C@](C)(O)[C@H]1O`, in data set [1], the 50% effective concentration (EC50) was found to be 2.7 µM and the EC90 is 8.7 µM. In data set [5], the CC50 is over 100 µM.
Consider `CC(C)OC(=O)CCc1ccccc1O[P@@](=O)(N[C@@H](C)C(=O)OC(C)C)OC[C@H]1O[C@@H](n2cnc3c(N)nc(N)nc32)[C@](C)(O)[C@H]1O`, for which, in data set [1], the 50% effective concentration (EC50) is 1 µM and the EC90 was 2.7 µM. Besides, the cytotoxic concentration (CC50) in data set [2] is over 10 µM. For the same compound, in data set [3], the 50% cytotoxic concentration (CC50) is over 100 µM.
